Experiment [1] addresses T1, von Hippel-Lindau disease tumor suppressor/Bromodomain-containing protein 4 (Homo sapiens) (UniProt O60885+P40337). The experiment is described as follows: PROTAC activity at VHL/BDR4 ET domain in human MCF7 cells assessed as degradation by measuring fold change in remaining BRD4 level at 5 uM incubated for 24 hrs by immunoblotting analysis (reference value: […]). Format: cell-based. In general terms: In western blotting, separated proteins are transferred to a membrane and probed.

Experiment [2] deals with T1, von Hippel-Lindau disease tumor suppressor/Bromodomain-containing protein 4 (Homo sapiens). The experiment is described as follows: PROTAC activity at VHL/BDR4 ET domain in human MCF7 cells assessed as degradation by measuring fold change in remaining BRD4 level at 10 uM incubated for 24 hrs by immunoblotting analysis (reference value: […]). The format is cell-based.

Experiment [3] addresses T2, von Hippel-Lindau disease tumor suppressor/Bifunctional arginine demethylase and lysyl-hydroxylase JMJD6 (Homo sapiens) (UniProt P40337+Q6NYC1). The experiment is described as follows: Protac activity at VHL/JMJD6 in human MCF7 cells assessed as degradation by measuring fold change in remaining JMJD6 level at 5 uM incubated for 24 hrs by immunoblotting analysis (reference value: […]). The format is cell-based.

The target in experiment [4] is T2, von Hippel-Lindau disease tumor suppressor/Bifunctional arginine demethylase and lysyl-hydroxylase JMJD6 (Homo sapiens). The experiment is described as follows: Protac activity at VHL/JMJD6 in human MCF7 cells assessed as degradation by measuring fold change in remaining JMJD6 level at 10 uM incubated for 6 hrs by immunoblotting analysis (reference value: […]). The format is cell-based.

The target is the same in experiment [5]. The experiment is described as follows: Protac activity at VHL/JMJD6 in human MCF7 cells assessed as degradation by measuring fold change in remaining JMJD6 level at 10 uM incubated for 12 hrs by immunoblotting analysis (reference value: […]). The format is cell-based.
Experiment [6] has the same target. The experiment is described as follows: Protac activity at VHL/JMJD6 in human MCF7 cells assessed as degradation by measuring fold change in remaining JMJD6 level at 10 uM incubated for 24 hrs in presence of MG132 by immunoblotting analysis (reference value: […]). The format is cell-based.
Experiment [7] concerns the target T1, von Hippel-Lindau disease tumor suppressor/Bromodomain-containing protein 4 (Homo sapiens). In words: PROTAC activity at VHL/BDR4 ET domain in human MCF7 cells assessed as degradation by measuring fold change in remaining BRD4 level at 10 uM incubated for 24 hrs in presence of TAT-PiET by immunoblotting analysis relative to TAT/TAT-PROTAC. The format is cell-based. Put shortly: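 MCF7 cells are treated with PROTAC peptide (dose series, or 10 μM over a time course, or 10 μM with or without MG132 10 μM) for up to 24 h. Comparators are TAT, TAT-PiET, or TAT-PROTAC at 10 μM. BRD4 is measured by immunoblot, normalised to β-actin; three repeats.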

In experiment [8] the target is T2, von Hippel-Lindau disease tumor suppressor/Bifunctional arginine demethylase and lysyl-hydroxylase JMJD6 (Homo sapiens). The experiment is described as follows: PROTAC activity at VHL/JMJD6 in human MCF7 cells assessed as degradation by measuring fold change in remaining JMJD6 level at 10 uM incubated for 24 hrs in presence of TAT-PiET by immunoblotting analysis relative to TAT/TAT-PROTAC. The format is cell-based. Put shortly: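 MCF7 cells were left untreated or given TAT, TAT-PROTAC, TAT-PiET or the PROTAC peptide (each 10 μM) for 24 h. Lysates were immunoblotted with β-actin for loading. Three repeats, quantified in the Supporting Table.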

The target of experiment [9] is T1, von Hippel-Lindau disease tumor suppressor/Bromodomain-containing protein 4 (Homo sapiens). In words: PROTAC activity at VHL/His-tagged BDR4 ET domain (601 to 683 residues) (unknown origin) transfected in MCF7 cells assessed as degradation by measuring fold change in remaining BRD4 level at 5 uM incubated for 24 hrs by immunoblotting analysis (reference value: […]). Format: cell-based.

Experiment [10] shares this target. In words: PROTAC activity at VHL/His-tagged BDR4 ET domain (601 to 683 residues) (unknown origin) transfected in MCF7 cells assessed as degradation by measuring fold change in remaining BRD4 level at 10 uM incubated for 12 hrs by immunoblotting analysis (reference value: […]). The format is cell-based.
The target is the same in experiment [11]. In words: PROTAC activity at VHL/His-tagged BDR4 ET domain (1 to 470 residues) (unknown origin) transfected in MCF7 cells assessed as degradation by measuring fold change in remaining BRD4 level at 5 uM incubated for 24 hrs by immunoblotting analysis (reference value: […]). The format is cell-based.
The target is the same in experiment [12]. The experiment is described as follows: PROTAC activity at VHL/His-tagged BDR4 ET domain (1 to 470 residues) (unknown origin) transfected in MCF7 cells assessed as degradation by measuring fold change in remaining BRD4 level at 10 uM incubated for 24 hrs by immunoblotting analysis (reference value: […]). The format is cell-based.
Experiment [13] has the same target. In words: PROTAC activity at VHL/His-tagged BDR4 ET domain (1 to 470 residues) (unknown origin) transfected in MCF7 cells assessed as degradation by measuring fold change in remaining BRD4 level at 20 uM incubated for 24 hrs by immunoblotting analysis (reference value: […]). The format is cell-based.
The target is the same in experiment [14]. In words: PROTAC activity at VHL/His-tagged BDR4 […] (unknown origin) transfected in MCF7 cells assessed as degradation by measuring fold change in remaining BRD4 level at 20 uM incubated for 24 hrs by immunoblotting analysis (reference value: […]). The format is cell-based.
The target is the same in experiment [15]. The experiment is described as follows: PROTAC activity at VHL/His-tagged BDR4 ET domain (1047 to 1362 residues) (unknown origin) transfected in MCF7 cells assessed as degradation by measuring fold change in remaining BRD4 level at 5 uM incubated for 24 hrs by immunoblotting analysis (reference value: […]). The format is cell-based.
Experiment [16] has the same target. In words: PROTAC activity at VHL/His-tagged BDR4 ET domain (1047 to 1362 residues) (unknown origin) transfected in MCF7 cells assessed as degradation by measuring fold change in remaining BRD4 level at 10 uM incubated for 24 hrs by immunoblotting analysis (reference value: […]). Format: cell-based.
Experiment [17] shares this target. The experiment is described as follows: PROTAC activity at VHL/His-tagged BDR4 ET domain (1047 to 1362 residues) (unknown origin) transfected in MCF7 cells assessed as degradation by measuring fold change in remaining BRD4 level at 10 uM incubated for 12 hrs by immunoblotting analysis (reference value: […]). The format is cell-based.
Experiment [18] deals with MDA-MB-231. The experiment is described as follows: Cytotoxicity against human MDA-MB-231 cells incubated for 1 week by CellTiter 96 Aqueous One Solution based assay. Particulars: MDA-MB-231, 168 h. The format is functional, cell-based. Put shortly:
(§1)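 Cells grown in RPMI-1640 (T47D, BT549) or DMEM (MDA-MB-231) with 10% FBS, 37 °C, 5% CO2. Seeded 2 × 10^3/well, exposed to a gradient concentration of peptide for 1 week. MTS-type reagent added 20 μL per 100 μL medium, 1 h at 37 °C, absorbance read at 490 nm. EC50 derived from the concentration–response curve.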

Experiment [19] deals with T47D. The experiment is described as follows: Cytotoxicity against human T47D cells incubated for 1 week by CellTiter 96 Aqueous One Solution based assay. The settings on record: 168 h. Format: functional, cell-based. Put shortly:
as §1

The subject of experiment [20] is MCF7. The experiment is described as follows: Inhibition of His-tagged BRD4 ET domain to Flag-tagged JMJD6 (unknown origin) protein-protein interaction in human MCF7 cells assessed as fold decrease in Flag-tagged JMJD6 level at 10 uM incubated for 12 hrs by immunoblotting assay (reference value: […]). Format: cell-based.

Consider two compounds from ChEMBL document CHEMBL5543129, “Peptide Inhibitor Targeting the Extraterminal Domain in BRD4 Potently Suppresses Breast Cancer Both In Vitro and In Vivo” (J Med Chem, 2024).

Square brackets hold non-standard residues; d marks the D form. Peptide text beside a SMILES is read from it. Hyp = O=C(O)[C@@H]1C[C@@H](O)CN1; Ahx = NCCCCCC(=O)O

T1 sequence (P40337 whole entry, looked up, other chains not shown, the tested form may be a part): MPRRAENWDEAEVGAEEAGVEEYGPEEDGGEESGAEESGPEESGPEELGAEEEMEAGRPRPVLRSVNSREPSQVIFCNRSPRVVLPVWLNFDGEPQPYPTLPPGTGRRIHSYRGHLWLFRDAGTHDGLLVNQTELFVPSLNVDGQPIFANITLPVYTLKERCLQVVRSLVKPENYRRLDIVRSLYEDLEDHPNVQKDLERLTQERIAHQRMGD

Consider `CC[C@H](C)[C@H](NC(=O)[C@H](Cc1ccc(O)cc1)NC(=O)[C@@H]1C[C@@H](O)CN1C(=O)[C@H](C)NC(=O)[C@@H](NC(=O)CCCCCNC(=O)[C@H](CCC(=O)O)NC(=O)CNC(=O)[C@H](CS)NC(=O)[C@H](CCCCN)NC(=O)[C@H](Cc1ccccc1)NC(=O)[C@H](CCCCN)NC(=O)[C@H](CCC(N)=O)NC(=O)[C@H](CC(N)=O)NC(=O)[C@H](CCCNC(=N)N)NC(=O)[C@H](CCCNC(=N)N)NC(=O)[C@H](CCCNC(=N)N)NC(=O)[C@H](CCCNC(=N)N)NC(=O)[C@H](CCC(N)=O)NC(=O)[C@H](CCCNC(=N)N)NC(=O)[C@H](CCCNC(=N)N)NC(=O)[C@H](CCCCN)NC(=O)[C@H](CCCCN)NC(=O)[C@H](CCCNC(=N)N)NC(=O)CNC(=O)[C@@H](N)Cc1ccc(O)cc1)[C@@H](C)CC)C(=O)O` (H-YGRKKRRQRRRRNQKFKCGE[Ahx]IA[Hyp]YI-OH), for which the fold change (FC) in experiment [1] was found to be 0.35; in experiment [2], 0.26; in [3], 0.77; in experiment [4], 0.89; in experiment [5], 0.85; in experiment [6], 0.88. Further, the fold change (FC) in [7] stood at 0.84; in [8], 0.84; in [9], 0.72; in experiment [10] it was 0.78; in experiment [11], 1.09; in experiment [12] it was 1.11. The fold change (FC) in [13] was found to be 1.06; in experiment [14], 1.4; in experiment [15], 1.09; in [16] it was 1; in experiment [17], 1.11.

Regarding H-YGRKKRRQRRRRNQKFKCGE-OH, the EC50 (commonly the concentration that produces a half-maximal response) worked out at 4.68 µM in experiment [18] and 13.3 µM in [19]. The fold change (FC) in [20] is 0.93.
